TPT1 inh: Candida albicans TPT1 enzyme inhibitors, primary screen, biochemical, fluorescence polarization | 300,000 tested, 0.81% active | recombinant caTPT1, FP RNA substrate dephosphorylation | inhibition, % at 5 µM | tRNA 2'-phosphotransferase TPT1 (Candida albicans SC5314);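 active means inhibition above the mean of all tested compounds plus 3 SD, set per screening campaign, cut at about 24% in these data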;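 further: plate controls were DMSO alone for no effect and ferristatin control at 100 nM for full effect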
CSN inh: inhibitors of CSN-mediated cullin deneddylation, primary screen, biochemical, fluorescence polarization, uHTS. COP9 signalosome complex subunit 5 (Homo sapiens), Q92905. Purified CSN, SCF-Nedd8-OG deneddylation. inhibition, % at 12.5 µM. 360,000 tested, 0.38% active. AID 651999, 2013;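 active means pattern-corrected inhibition above about 35%, with an unprinted fluorescence ratio check between 0.5 and 1.5, limit read from the data, passing the limit was not always enough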;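 further: 0% = enzyme with substrate and 100% = substrate without enzyme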
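Schedule: reaction 90 min, room temperature / Assay system: HEK293T-derived human Csn5 enzyme / Input: Csn5 at 0.24 nM final / Measure: inhibition of Csn5 cleavage, % / Control set: substrate-only high control, full reaction low control / Technique: fluorescence polarization of the substrate / Buffer or medium: Tris/NaCl/DTT buffer, pH 7.5 / Reagent: SCFSkp2-Nedd8OG substrate at 10 nM final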
IDE cell activ: human IDE activators in live cells, primary screen, fluorescence polarization, HEK cells, FAbeta-B substrate; Insulin-degrading enzyme (Homo sapiens), P14735; 340,000 tested, 0.073% active; AID 493087, 2011; activation, % at 5.96 µM; FAbeta-B cleavage; 0% vehicle, 100% cell-free pure enzyme wells;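 active means activation above the mean of all tested compounds plus 3 SD, set per screening campaign, cut at about 17% in these data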
HNF4A DNA FP: change in binding of human HNF4A to DNA, primary screen, biochemical, fluorescence polarization, FITC-DNA | Hepatocyte nuclear factor 4-alpha (Homo sapiens), P41235 | 1 h | activity change, % at 10 µM | 360,000 tested, 0.3% active; in the data active means activity change above about 30%, passing the limit was not always enough
Target sequence (P41235 whole entry, looked up): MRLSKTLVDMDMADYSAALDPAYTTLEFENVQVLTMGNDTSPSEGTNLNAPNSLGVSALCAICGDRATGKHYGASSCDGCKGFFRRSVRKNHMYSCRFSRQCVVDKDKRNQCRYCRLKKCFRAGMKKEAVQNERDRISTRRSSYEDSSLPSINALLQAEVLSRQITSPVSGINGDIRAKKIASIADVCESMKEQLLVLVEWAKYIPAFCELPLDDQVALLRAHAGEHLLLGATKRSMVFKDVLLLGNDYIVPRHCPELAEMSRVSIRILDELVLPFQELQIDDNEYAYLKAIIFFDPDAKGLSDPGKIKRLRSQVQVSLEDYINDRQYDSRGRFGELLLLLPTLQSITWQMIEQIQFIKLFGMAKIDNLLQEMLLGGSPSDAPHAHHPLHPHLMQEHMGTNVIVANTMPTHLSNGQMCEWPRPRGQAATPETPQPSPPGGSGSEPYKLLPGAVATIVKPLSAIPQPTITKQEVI
IDE inh: human IDE inhibitors in live cells, primary screen, fluorescence polarization, HEK cells, FAbetaB substrate. FAbetaB cleavage. inhibition, % at 5.59 µM. 320,000 tested, 0.41% active. AID 434962, 2010;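 active means percent inhibition above the average of all tested compounds plus 3 SD, set per screening campaign, cut at about 16% in these data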;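 further: IDE supplied by intact live HEK cells; FP after avidin binding of uncleaved biotin substrate so inhibition keeps polarization high; 0% = DMSO wells and 100% = 60 µM reference IDE inhibitor Ii1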
* marks the source's active call; other numbers are inactive results; . = not tested or not shown. Shown are actives, neighbours in structure and some others; about 1.4% of the full set was active somewhere.

SMILES | TPT1 inh | CSN inh | IDE cell activ | HNF4A DNA FP | IDE inh
CCOC1=C2CN(S(=O)(=O)c3ccc(C)cc3)[C@H](c3cccc4ccccc34)C[C@H]2[C@H]2C(=O)N(c3ccccc3)C(=O)[C@H]2C1 | . | 5 | . | 3 | .
CC1(C(=O)NS(=O)(=O)c2ccc(Cl)cc2)CCN1C(=O)c1ccco1 (stereo not drawn) | . | -2 | . | -1 | .
CCOc1ccc(CCNC(=O)COC(=O)CCC(=O)c2cccs2)cc1OCC | . | 38* | 7 | -1 | .
S=C1NC(c2cccs2)=CC(c2ccc(Br)cc2)N1 (stereo not drawn) | 3 | -3 | -4 | 0 | 17*
COCCNC(=O)C1(C)CCCN(C(=O)Cc2ccc3ccccc3c2)C1 (stereo not drawn) | . | 2 | . | 2 | .
CCc1cc(=O)oc2cc3occ(-c4ccc(OC)c(F)c4)c3cc12 | -1 | 37* | 4 | 30 | 7
Oc1oc(-c2cccc3ccccc23)nc1/C=N/c1nccs1 | 31* | 13 | -51 | -2 | 13
CN(C)CCCN(C(=O)CCSc1ccccc1)c1nc2cc3c(cc2s1)OCO3 | -3 | 1 | 43* | 6 | 3
C#CCOCCOCCOCCNc1nc(N2CCN(C(=O)[C@H](Cc3cc4ccccc4[nH]3)n3cc([C@@H](N)CC(C)C)nn3)CC2)nc(N2CCN(C(=O)[C@H](Cc3cc4ccccc4[nH]3)n3cc([C@@H](N)CC(C)C)nn3)CC2)n1 | 0 | 50* | 6 | 25 | 0
COC(=O)C1=C(C)N(Cc2ccccc2)C(=NCc2cccc(C(F)(F)F)c2)N[C@H]1c1cccc(F)c1 | -1 | -2 | 24* | 3 | -2
CCN(c1ccccc1)S(=O)(=O)c1ccc(N2CCN(c3ccc(O)cc3)CC2)nc1 | . | 3 | -6 | 3 | 1
O=C(COC(=O)CN1C(=O)C2CC=CCC2C1=O)Nc1cccc([N+](=O)[O-])c1 (stereo not drawn) | . | -2 | . | 1 | .
Cc1ccc(S(=O)(=O)C[C@@H]2OC[C@H](C(C)C)N2S(=O)(=O)c2ccc(C)cc2)cc1 | . | 2 | . | 1 | .
O=c1/c(=C\c2ccc(O)cc2)sc2nc(-c3ccccc3)c(-c3ccccc3)n12 | 15 | 13 | 9 | 52* | 2
CCN(CC)c1ccc2cc(C(=O)c3cccs3)c(=O)oc2c1 | . | 4 | . | 84* | .
O=C(O)CCCn1c(O)c(C=C2N=c3ccccc3=N2)sc1=S | 4 | -1 | 6 | 0 | -5
C=CCC(NC(=O)N(C)C)(C(=O)OC)C(C)O (stereo not drawn) | . | -4 | . | 0 | .
CCOC(=O)C1=C(CSc2nc(CC)c(C)cc2C#N)OC(N)=C(C#N)C1c1ccccc1 (stereo not drawn) | 4 | 0 | 0 | 3 | 1
COc1ccc(NC(=S)N(CCN(C)C)C(C)c2ccncc2)cc1Cl (stereo not drawn) | 0 | 3 | 4 | 44* | 11
COc1ccc(N=Cc2ccccc2O)cc1 | . | 1 | 3 | 4 | .
CCCCCN(C(=O)CCC(=O)OC(C)C(=O)c1ccccc1)c1c(N)n(CCCC)c(=O)[nH]c1=O (stereo not drawn) | -3 | 0 | 1 | 6 | -4
COc1ccc(NC(=O)CCc2nnc3ccc(NCc4ccc5c(c4)OCO5)nn23)cc1 | -6 | 36* | 1 | 3 | 6
COC(=O)C1=C(C)N(Cc2ccccc2)C(=NCc2cccc(C(F)(F)F)c2)N[C@H]1c1cccc(C(F)(F)F)c1 | . | -1 | 29* | 3 | 5
COc1ccc(C)cc1N1CC(C(=O)Nc2ccccc2C(=O)NC2CC2)CC1=O (stereo not drawn) | . | 1 | 5 | -3 | -1
O=C(N/N=C/c1ccncc1)c1cccc(NC(=O)c2ccc(Cl)cc2)c1 | -2 | 78* | 0 | 12 | 0
SMILES | TPT1 inh | CSN inh | IDE cell activ | HNF4A DNA FP | IDE inh
COc1ccccc1Cc1c(-c2ccco2)nc2ccc(Cl)cn12 | . | 36* | . | -3 | .
Cc1[nH]c2ccccc2c1C(=O)CSc1nc2cc(S(=O)(=O)N3CCCCC3)ccc2o1 | 6 | 100* | 3 | 4 | -2
Cc1cccc(CS(=O)(=O)c2nnc([C@H](Cc3ccccc3)NC(=O)OC(C)(C)C)o2)c1 | 67* | 0 | -8 | 5 | 1
COc1ccc(OC)c(C(=O)COC(=O)CN2C(=O)NC3(CCCCC3C)C2=O)c1 (stereo not drawn) | -1 | -2 | 22* | 1 | -2
NC(=S)N/N=C/c1ccc(-c2cc(Cl)cc(Cl)c2)o1 | 6 | 13 | -8 | 14 | 3
CCN/C=C(\C#N)S(=O)(=O)c1ccc(Br)cc1 | 0 | 100* | 1 | 1 | 1
COc1ccc(-c2cc(-c3ccc(Cl)cc3)c(C#N)c(SCC(=O)O)n2)cc1 | -2 | 41* | 5 | -6 | 6
Nc1ccc(Oc2c(Cl)cccc2Cl)nc1 | 0 | 37* | 0 | 4 | 8
CCOc1ccc(N2C(=O)CNC2=S)cc1 | -1 | -3 | 5 | -1 | 0
Cn1cc(Cc2ccc(C(=O)NC34CC5CC(CC(C5)C3)C4)cn2)c2ccccc21 | . | 9 | . | 1 | .
CCCCNC(=O)C(NC(=O)c1cccnc1OC)C(=O)c1ccccc1 (stereo not drawn) | . | 1 | . | -6 | .
CN(/N=C/c1c[nH]c2ccccc12)c1cnn(-c2ccc(F)c(Cl)c2)c(=O)c1Cl | -1 | 48* | 6 | 64* | 5
COc1ccc(S(=O)(=O)Nc2ccc(N3CCOCC3)cc2)cc1 | 2 | 4 | 0 | -4 | 5
Cc1cccc(C)c1NC(=O)C(c1ccnc2ccccc12)N1CCN(CCN(C)C)CC1 (stereo not drawn) | . | -2 | . | 0 | .
CCNC(=S)N1CCNC(=O)C1CC(=O)OC (stereo not drawn) | 1 | 81* | 2 | 2 | 2
C=C(C)CNC(=O)C1CCC(=O)N(CCCc2ccccc2)C1 (stereo not drawn) | 1 | 3 | -4 | -4 | 6
CCc1cc(C(=O)NC2CCCc3c2cnn3-c2ccc(F)cc2F)no1 (stereo not drawn) | . | 5 | . | 3 | .
CC(C)(C)OC(=O)N1CCC[C@H]1C(=O)Nc1ccc(S(=O)(=O)C(F)F)cc1 | 4 | 1 | 2 | 2 | -4
O=[N+]([O-])c1nccn1C1C=CC(O)C(CO)O1 (stereo not drawn) | . | -1 | . | -5 | .
Oc1ccc2c(c1)OCC1(O)Cc3cc(O)c(O)cc3C21 (stereo not drawn) | . | 1 | 34* | -8 | .
CCCCCN(C(=O)CN1CCC(Cc2ccccc2)CC1)c1c(N)n(CCCC)c(=O)[nH]c1=O | 5 | 11 | 4 | 37* | 2
Oc1cc(OCc2ccccc2)ccc1-c1[nH]ncc1-c1ccccc1 | 1 | -1 | 23* | 1 | 1
COC(=O)c1ccc2nc(-c3ccccc3)c(Cc3ccc(C)cc3)n2c1 | . | -3 | . | 1 | .
COc1ccc(OC)c(CCNC(=O)c2ccc(NC3=NC4CS(=O)(=O)CC4S3)cc2)c1 (stereo not drawn) | 2 | -5 | 1 | -3 | 2
CC(O)CNc1ccc([N+](=O)[O-])cc1S(=O)(=O)N1CCOCC1 (stereo not drawn) | -1 | -10 | -7 | -3 | 3
Nc1cccc2c1C(=O)N(C(=O)c1ccco1)C2=O | -12 | 2 | 6 | -3 | 2
